From ChEMBL document CHEMBL1142319, “New antitumor imidazo[2,1-b]thiazole guanylhydrazones and analogues” (2008) come the findings set out here.

Holding throughout (type): functional
Common to all, as to settings: for TGI: read-out: pTGI (converted)

Experiment [1] concerns Cancer cell lines. The experiment can be described thus: Inhibition of human colon cancer cells. In a few lines:
(§1)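 NCI 60-cell-line panel, with results grouped by tissue subpanel. Compounds dissolved in DMSO and tested at five 10-fold dilutions, top concentration 10^-4 M. Values given as -log molar concentration for 50% growth inhibition (pGI50), total growth inhibition (pTGI) and 50% cell kill (pLC50), with subpanel means calculated.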

Experiment [2] concerns Leukemia cell. The experiment can be described thus: Inhibition of human leukemia cells. Put shortly: as §1
In experiment [3] the test system is Cancer cell lines. The experiment can be described thus: Inhibition of human non-small cell lung cancer cells. In a few lines:
as §1

The test system of experiment [4] is Cancer cell lines. In words: Inhibition of human CNS cancer cells. Put shortly: as §1
Experiment [5] deals with Melanoma cell. The experiment can be described thus: Inhibition of human melanoma cells. In a few lines:
as §1

The subject of experiment [6] is Cancer cell lines. In words: Inhibition of human ovarian cancer cells. In a few lines:
as §1

The subject of experiment [7] is Cancer cell lines. In words: Inhibition of human renal cancer cells. In a few lines:
as §1

In experiment [8] the test system is Cancer cell lines. The experiment can be described thus: Inhibition of human prostate cancer cells. In a few lines: as §1
Experiment [9] relates to Cancer cell lines. The experiment can be described thus: Inhibition of human breast cancer cells. Put shortly:
as §1

In the case of `Cc1cn2c(/C=N/NC(=N)N)c(-c3ccsc3)nc2s1`, the 50% growth inhibitory concentration (GI50) in experiment [1] is 5.37 µM; in [2] it was 7.76 µM; in [3], 13.8 µM; in experiment [4] it was 6.92 µM; in experiment [5], 8.13 µM; in experiment [6], 11 µM. For the same compound, the GI50 in experiment [7] is 10.2 µM; in [8], 7.59 µM; in experiment [9], 7.76 µM. In addition, the TGI in experiment [1] was 20.4 µM; in experiment [2] it was 46.8 µM; in experiment [3] it was 41.7 µM; in [4], 19.5 µM; in experiment [5], 19.5 µM; in experiment [6], 27.5 µM. Further, the TGI in [7] is 28.2 µM; in [8], 20 µM; in [9] it was 22.4 µM.
As to `Cc1cn2c(/C=N/NC(=N)N)c(-c3cccs3)nc2s1`, the 50% growth inhibitory concentration (GI50) was 2.57 µM in experiment [1]; 1.82 µM in [2]; 7.76 µM in experiment [3]; 4.27 µM in experiment [4]; 2.24 µM in experiment [5]; 6.46 µM in experiment [6]. For the same compound, the GI50 in experiment [7] is 4.27 µM; in experiment [8], 3.02 µM; in [9] it was 5.75 µM. Besides, the TGI was 8.13 µM in experiment [1]; 4.07 µM in experiment [2]; 25.1 µM in [3]; 11.7 µM in [4]; 5.89 µM in [5]; 17.4 µM in experiment [6]. Also, the TGI in [7] is 14.1 µM; in experiment [8], 12.3 µM; in experiment [9], 18.6 µM.
For the compound `N=C(N)N/N=C/c1c(-c2ccsc2)nc2sccn12`, the GI50 was 14.1 µM in [1]; 6.92 µM in experiment [2]; 15.1 µM in experiment [3]; 15.1 µM in experiment [4]; 17 µM in experiment [5]; 15.5 µM in [6]. Besides, the GI50 is 14.8 µM in [7], 14.8 µM in experiment [8] and 17.4 µM in experiment [9]. Also, the TGI in experiment [1] was 29.5 µM; in [2] it was 24 µM; in experiment [3], 30.2 µM; in [4], 28.8 µM; in experiment [5], 31.6 µM; in experiment [6], 31.6 µM. The TGI was 29.5 µM in experiment [7], 28.8 µM in experiment [8] and 31.6 µM in experiment [9].
Turning to `N=C(N)N/N=C/c1c(-c2cc(Cl)sc2Cl)nc2sccn12`, the GI50 in experiment [1] is 0.977 µM; in [2], 1 µM; in experiment [3] it was 2.69 µM; in experiment [4], 1.12 µM; in experiment [5], 2.82 µM; in experiment [6], 1.1 µM. Also, the figures for the GI50 in experiment [7], in [8] and in [9] were 1.62 µM, 1.55 µM and 1.66 µM, respectively. In addition, the TGI in experiment [1] was 2.34 µM; in [2], 2.14 µM; in experiment [3], 10.7 µM; in experiment [4], 2.82 µM; in [5], 7.24 µM; in [6], 3.55 µM. The TGI in [7] was 5.75 µM; in experiment [8], 6.17 µM; in [9] it was 4.27 µM.
`CCOC(=O)c1nc2sc(Cl)cn2c1/C=N\NC(=N)N`: the GI50 in experiment [1] is 20.9 µM; in experiment [2], 14.1 µM; in [3], 18.2 µM; in experiment [4] it was 19.5 µM; in [5], 19.5 µM; in experiment [6] it was 20.9 µM. The GI50 was 21.4 µM in [7], 17 µM in [8] and 22.9 µM in experiment [9]. Moreover, the TGI in experiment [1] is 47.9 µM; in experiment [2], 38.9 µM; in [3] it was 41.7 µM; in [5], 45.7 µM; in experiment [8] it was 38.9 µM.
For `Cc1cn2c(/C=N/Nc3ccccn3)c(-c3ccc(Cl)c([N+](=O)[O-])c3)nc2s1`, the concentration for 50% growth inhibition (GI50) was 26.3 µM in experiment [1]; 16.6 µM in [2]; 11.5 µM in [3]; 7.76 µM in experiment [4]; 18.2 µM in experiment [5]; 9.12 µM in experiment [6]. Further, the results for the concentration for 50% growth inhibition (GI50) in experiment [7], in [8] and in [9] were 15.5 µM, 11.7 µM and 13.8 µM, respectively. The TGI in [1] is 42.7 µM; in [2], 33.9 µM; in experiment [3] it was 30.9 µM; in experiment [4] it was 19.5 µM; in experiment [5] it was 38 µM; in [6], 25.7 µM. The values for the TGI in [7], in experiment [8] and in experiment [9] were 39.8 µM, 38.9 µM and 38.9 µM, respectively.
With `N=C(N)N/N=C/c1c(-c2ccc(Cl)c([N+](=O)[O-])c2)nc2ccccn12`, the concentration for 50% growth inhibition (GI50) in experiment [1] was 1.86 µM; in experiment [2], 1.7 µM; in experiment [3], 1.7 µM; in experiment [4], 1.2 µM; in experiment [5], 2.04 µM; in experiment [6] it was 1.86 µM. Besides, the GI50 was 2.19 µM in experiment [7], 1.51 µM in [8] and 2.29 µM in experiment [9]. Moreover, the TGI was 7.94 µM in experiment [1]; 3.8 µM in experiment [2]; 3.8 µM in experiment [3]; 3.02 µM in experiment [4]; 3.63 µM in experiment [5]; 3.63 µM in experiment [6]. The figures for the TGI in experiment [7], in [8] and in experiment [9] were 4.9 µM, 3.09 µM and 5.37 µM, respectively.
Regarding `Cc1cc(-c2nc3sc(C)cn3c2/C=N/NC(=N)N)c(C)s1`, the GI50 is 3.72 µM in [1]; 47.9 µM in [2]; 9.77 µM in experiment [3]; 8.32 µM in [4]; 7.41 µM in experiment [5]; 12 µM in experiment [6]. The GI50 in experiment [7] is 14.1 µM; in experiment [8], 4.79 µM; in experiment [9], 4.47 µM. The TGI is 11.7 µM in experiment [1]; 25.1 µM in [3]; 18.2 µM in [4]; 15.1 µM in experiment [5]; 33.1 µM in experiment [6]; 32.4 µM in experiment [7]. Besides, the TGI in experiment [8] was 19.1 µM; in [9], 13.5 µM.
For the compound `N=C(N)N/N=C/c1c(-c2ccc(Cl)c([N+](=O)[O-])c2)nc2sc3ccccc3n12`, the 50% growth inhibitory concentration (GI50) is 0.339 µM in experiment [1]; 0.138 µM in experiment [2]; 0.676 µM in [3]; 0.447 µM in [4]; 0.708 µM in [5]; 1.1 µM in experiment [6]. Further, the GI50 in experiment [7] was 0.832 µM; in [8], 2.29 µM; in [9], 0.741 µM. The TGI is 3.63 µM in experiment [1]; 3.8 µM in [3]; 3.02 µM in [4]; 2.75 µM in experiment [5]; 1.95 µM in experiment [6]; 3.89 µM in experiment [7]. Further, the TGI in experiment [8] is 14.8 µM; in experiment [9], 9.55 µM.
For `COc1cc(OC)cc(-c2nc3sccn3c2/C=N/NC(=N)N)c1`, the GI50 in [1] was 6.03 µM; in experiment [2] it was 10.2 µM; in experiment [3] it was 9.33 µM; in experiment [4], 8.13 µM; in experiment [5], 8.51 µM; in [6], 7.94 µM. Moreover, the concentration for 50% growth inhibition (GI50) in [7] is 8.51 µM; in experiment [8] it was 9.33 µM; in experiment [9], 10 µM. For the same compound, the TGI is 14.8 µM in experiment [1]; 19.1 µM in experiment [2]; 20.4 µM in experiment [3]; 17.4 µM in experiment [4]; 17.8 µM in experiment [5]; 17 µM in [6]. In addition, the TGI in experiment [7] is 17.8 µM; in [8] it was 16.2 µM; in [9], 20.4 µM.
In the case of `COc1cc([N+](=O)[O-])c(OC)cc1-c1nc2sc(Cl)cn2c1/C=N\NC(=N)N/N=C\c1c(-c2cc(OC)c([N+](=O)[O-])cc2OC)nc2sc(Cl)cn12`, the GI50 in [1] is 2.24 µM; in experiment [2], 2.34 µM; in experiment [3], 2.04 µM; in experiment [4] it was 1.62 µM; in experiment [5], 1.91 µM; in [6], 1.82 µM. In addition, the GI50 in experiment [7] is 2.19 µM; in experiment [8], 1.95 µM; in [9] it was 3.31 µM. Further, the TGI in experiment [1] was 7.08 µM; in experiment [3], 3.98 µM; in experiment [4], 2.57 µM; in experiment [5], 5.13 µM; in experiment [6], 3.8 µM; in [7], 4.9 µM. Besides, the TGI in experiment [8] is 3.8 µM; in experiment [9] it was 6.76 µM.
For the compound `N=C(N)N/N=C/c1c(-c2cccs2)nc2sccn12`, the GI50 was 9.77 µM in experiment [1]; 6.76 µM in experiment [2]; 12.9 µM in experiment [3]; 12 µM in experiment [4]; 15.1 µM in experiment [5]; 10.2 µM in [6]. Further, the results for the concentration for 50% growth inhibition (GI50) in experiment [7], in experiment [8] and in experiment [9] were 8.32 µM, 12.3 µM and 14.8 µM, respectively. Further, the TGI in experiment [1] was 24 µM; in [2], 38 µM; in [3] it was 29.5 µM; in experiment [4] it was 25.7 µM; in [5], 28.8 µM; in [6], 26.9 µM. Also, the TGI is 21.9 µM in experiment [7], 24.5 µM in experiment [8] and 28.2 µM in [9].
With `N=C(N)N/N=C/c1c(-c2cccs2)nc2n1CCS2`, the GI50 is 17.4 µM in experiment [1]; 18.6 µM in experiment [2]; 28.8 µM in experiment [3]; 19.1 µM in experiment [4]; 21.4 µM in experiment [5]; 39.8 µM in experiment [6]. Also, the 50% growth inhibitory concentration (GI50) in experiment [7] is 22.9 µM; in experiment [8], 19.5 µM; in experiment [9] it was 17.4 µM. The TGI in [1] was 38.9 µM; in [2], 38.9 µM; in experiment [4], 39.8 µM; in experiment [5], 38 µM; in [8] it was 36.3 µM; in [9] it was 40.7 µM.
